Experimental data pooled from the literature.
Each line is one published result; the experiments were not run side by side.
Sample: plasma

Cn1cc(Nc2nc(N)nc(-c3cccc(-n4ccc5cc(C6CC6)cc(F)c5c4=O)c3CO)n2)cn1
Tmax (human; oral; 300 mg; single dose, fasted, healthy volunteers): 2 h

Cc1ccc(C(=O)Nc2ccc(CN3CCN(C)CC3)c(C(F)(F)F)c2)cc1C#Cc1cnc2[nH]ncc2c1
Tmax (human; oral; 20 mg; healthy volunteers): 8 h

NS(=O)(=O)OC[C@@H]1C[C@@H](n2ccc3c(N[C@H]4CCc5ccccc54)ncnc32)C[C@@H]1O
Tmax (human; intravenous; 20 mg/m²; patients): 1.03 h

COc1ccc([C@@H](O)c2cc(-c3ncnc4cc(N5CCOCC5)ccc34)c(F)cc2Cl)nn1
Tmax (human; oral; 250 mg; single dose, patients): 1.03 h

CC(C)n1c(Nc2cccnc2)nc2cnc(Nc3ccc(N4CCN(C)CC4)cc3)nc21
Tmax (male human; oral; 150 mg; single dose, healthy volunteers): 1.5 h

CN1CC[C@@H](c2c(O)cc(O)c3c(=O)cc(-c4ccc(C(F)(F)F)cc4Cl)oc23)[C@@H]1CO
Tmax (human; oral; 200 mg; patients): 5.2 h

Cl.[2H]C([2H])([2H])CC(=O)c1cnc(NC(=O)C2CC2)cc1Nc1cccc(-c2ncn(C([2H])([2H])[2H])n2)c1OC
Tmax (human; oral; 10 mg; multiple doses, once daily, fasted): 1.6 h

CNC(=O)n1ccc2cc(Oc3ccnc(NC(=O)c4ccc(C5CCN(CCO)CC5)cc4)c3)c(OCCOC)cc21
Tmax (human; oral; 35 mg; single dose, healthy volunteers): 2 h

C[C@H](O)C(=O)C1=Nc2c(nc(N)[nH]c2=O)NC1
Tmax (human; oral; 20 mg/kg; single dose, healthy volunteers): 4 h
